# Data taken from article PMC7825188 (CPT: Pharmacometrics & Systems Pharmacology, 2020).
# Like-named read-outs stand apart in the source and are kept apart here.
# Key:
# [1] = type: in vivo, human; settings: MBCT102
# Procedure, shortened: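 Healthy men (18–65 y, BMI 18–30, nonsmokers) completed two periods ≥14 days apart. Period 1 was a single oral 14 mg dose (2 × 7 mg capsules). In period 2, azithromycin 500 mg was given daily on days −1 to 2, with acumapimod on day 1. Plasma (K2EDTA) was sampled predose to 168 h, plus 336 h in period 2, and assayed by LC-MS/MS (1.0–1,000 ng/mL). Noncompartmental Cmax and AUCs were ln-transformed and analysed by ANOVA, giving GMR with 90% CI.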
# [2] = type: in vivo, human; settings: MBCT103
# Procedure, shortened: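 Healthy men received period 1 as in the azithromycin study (single 14 mg oral dose). In period 2, itraconazole oral solution 200 mg was given once daily on days 1–14, with a single acumapimod dose on day 7, 2 h post-itraconazole. Washout was ≥16 days. Plasma was sampled predose to 192 h and assayed by LC-MS/MS. Noncompartmental Cmax and AUCs were ln-transformed and analysed by ANOVA, giving GMR with 90% CI.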
# [3] = Study MBCT102: safety and tolerability; type: in vivo, human
# Procedure, shortened: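 AEs and SAEs were recorded from check-in on day −1 until the post-study physical examination (day 15). TEAEs were AEs that were new after treatment or worsened in intensity or frequency. Intensity was graded mild, moderate or severe.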
# [4] = Study MBCT103: safety and tolerability; type: in vivo, human
# Procedure, shortened: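 AEs and SAEs were recorded from check-in on day −1 until a follow-up call 14 days after the last acumapimod dose. TEAEs were AEs that were new after treatment or worsened in intensity or frequency. Intensity was graded mild, moderate or severe. The safety set comprised all subjects receiving ≥1 acumapimod dose.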
# [5] = Human mass balance study; type: in vivo; settings: assigned to biliary clearance (Model 1) or unabsorbed drug (Model 2)
# [6] = target: P‐glycoprotein (P‐gp) (Homo sapiens, UniProt P08183); experiment: P-gp substrate status of acumapimod; type: in vitro ADME
# P‐glycoprotein (P‐gp), sequence (P08183 whole entry): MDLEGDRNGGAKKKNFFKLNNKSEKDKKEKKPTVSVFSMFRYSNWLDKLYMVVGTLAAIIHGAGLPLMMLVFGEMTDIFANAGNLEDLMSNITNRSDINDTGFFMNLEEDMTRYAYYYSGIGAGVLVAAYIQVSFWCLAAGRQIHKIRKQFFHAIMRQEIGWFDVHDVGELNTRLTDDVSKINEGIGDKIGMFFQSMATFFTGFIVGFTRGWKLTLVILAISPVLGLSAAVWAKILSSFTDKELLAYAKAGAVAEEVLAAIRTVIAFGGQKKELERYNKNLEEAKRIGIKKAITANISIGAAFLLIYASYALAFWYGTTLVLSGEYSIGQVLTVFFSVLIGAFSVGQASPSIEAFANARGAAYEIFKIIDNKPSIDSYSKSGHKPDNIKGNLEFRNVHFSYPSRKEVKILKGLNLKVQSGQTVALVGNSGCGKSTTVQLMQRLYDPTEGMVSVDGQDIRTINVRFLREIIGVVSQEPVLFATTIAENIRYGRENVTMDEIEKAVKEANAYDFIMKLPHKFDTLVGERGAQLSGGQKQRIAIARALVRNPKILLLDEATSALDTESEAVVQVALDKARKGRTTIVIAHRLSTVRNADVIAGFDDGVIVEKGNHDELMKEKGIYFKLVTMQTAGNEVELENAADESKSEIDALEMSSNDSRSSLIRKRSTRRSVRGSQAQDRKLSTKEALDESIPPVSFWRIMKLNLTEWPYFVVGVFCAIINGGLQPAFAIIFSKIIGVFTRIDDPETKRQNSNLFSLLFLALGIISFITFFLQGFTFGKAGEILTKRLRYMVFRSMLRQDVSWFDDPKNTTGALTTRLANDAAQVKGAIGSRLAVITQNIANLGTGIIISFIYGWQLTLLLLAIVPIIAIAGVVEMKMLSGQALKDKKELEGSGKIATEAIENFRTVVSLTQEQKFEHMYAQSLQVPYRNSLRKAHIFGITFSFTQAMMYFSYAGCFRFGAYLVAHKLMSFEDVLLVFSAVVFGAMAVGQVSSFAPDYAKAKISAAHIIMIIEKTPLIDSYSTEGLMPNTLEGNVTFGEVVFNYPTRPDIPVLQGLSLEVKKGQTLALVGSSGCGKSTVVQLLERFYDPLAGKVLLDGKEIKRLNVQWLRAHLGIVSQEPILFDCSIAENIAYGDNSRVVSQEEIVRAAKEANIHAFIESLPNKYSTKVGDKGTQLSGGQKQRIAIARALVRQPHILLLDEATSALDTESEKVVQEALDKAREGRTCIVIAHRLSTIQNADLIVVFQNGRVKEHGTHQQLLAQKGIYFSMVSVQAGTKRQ
# [7] = target: CYP3A4 (Homo sapiens, UniProt P08684); experiment: In vitro CYP phenotyping of acumapimod; type: in vitro ADME; settings: both models; based on in vitro phenotyping data
# CYP3A4, sequence (P08684 whole entry): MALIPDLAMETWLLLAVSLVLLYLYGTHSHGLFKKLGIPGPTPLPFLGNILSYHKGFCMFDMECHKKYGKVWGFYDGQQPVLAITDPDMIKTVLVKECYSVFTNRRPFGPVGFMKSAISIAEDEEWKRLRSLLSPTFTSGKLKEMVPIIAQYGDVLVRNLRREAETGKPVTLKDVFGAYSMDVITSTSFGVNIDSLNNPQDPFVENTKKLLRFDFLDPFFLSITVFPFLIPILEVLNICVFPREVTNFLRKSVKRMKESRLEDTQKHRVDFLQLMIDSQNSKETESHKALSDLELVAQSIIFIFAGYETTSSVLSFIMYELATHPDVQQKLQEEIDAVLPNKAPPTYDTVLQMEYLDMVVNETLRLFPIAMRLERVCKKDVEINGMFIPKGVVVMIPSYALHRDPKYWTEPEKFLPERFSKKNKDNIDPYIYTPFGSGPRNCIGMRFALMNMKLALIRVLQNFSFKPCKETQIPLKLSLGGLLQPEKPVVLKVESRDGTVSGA
# [8] = acumapimod + azithromycin relative to acumapimod alone
# [9] = azithromycin, upper 90% CI of GMR
# [10] = with azithromycin vs. acumapimod alone
# [11] = acumapimod + itraconazole vs. acumapimod alone
# [12] = itraconazole, upper 90% CI of GMR
# [13] = with itraconazole relative to acumapimod alone
compound,measurement,setting,value
Cc1ccc(C(=O)NC2CC2)cc1-n1ncc(C(=O)c2cccc(C#N)c2)c1N [acumapimod],AUC0–t ratio (adjusted GMR),[1]; [8],105.65%
same,AUC0–∞ ratio (adjusted GMR),[1]; [8],104.32%
same,Cmax ratio (adjusted GMR),[1]; [8],106.34%
same,"upper limit of the interaction, AUC0–t",[1]; [9],112%
same,"upper limit of the interaction, AUC0–∞",[1]; [9],110%
same,"upper limit of the interaction, Cmax",[1]; [9],115%
same,increase of geometric mean AUC0–∞,[1]; [10],4.3%
same,increase of geometric mean Cmax,[1]; [10],6.3%
same,AUC0–t ratio (adjusted GMR),[2]; [11],110.09%
same,AUC0–∞ ratio (adjusted GMR),[2]; [11],110.22%
same,Cmax ratio (adjusted GMR),[2]; [11],99.44%
same,"upper limit of interaction, AUC0–t",[2]; [12],120%
same,"upper limit of interaction, AUC0–∞",[2]; [12],120%
same,"upper limit of interaction, Cmax",[2]; [12],109%
same,change in Cmax,[2]; [13],no change
same,increase of geometric mean AUC0–t,[2]; [13],10%
same,increase of geometric mean AUC0–∞,[2]; [13],10%
same,SAEs or deaths,[3],No SAEs or deaths were reported
same,"safety laboratory, vital signs, electrocardiogram, physical examination",[3],No clinically relevant findings
same,subjects reporting TEAEs,"[3]; 8 of 16 subjects, both periods",50%
same,"number of TEAEs, overall","[3]; 16 subjects, both periods",Fifteen
same,number of TEAEs,[3]; acumapimod alone (period 1),7
same,number of TEAEs,[3]; acumapimod with azithromycin (period 2),8
same,intensity of TEAEs,[3]; all TEAEs,mild or moderate
same,TEAE considered likely related to acumapimod,"[3]; one TEAE, first exposure (acumapimod alone)",acneiform rash
same,"deaths, SAEs, severe TEAEs",[4],"No deaths, SAEs, or severe TEAEs were reported"
same,treatment-related TEAEs,[4],No TEAEs were judged to be treatment related
same,"vital signs, electrocardiogram, laboratory parameters",[4],No safety concerns were raised
same,subjects reporting TEAEs,"[4]; 6 of 16 subjects, both periods",37.5%
same,"number of TEAEs, overall","[4]; 16 subjects, both periods",10
same,number of TEAEs,[4]; acumapimod and itraconazole (period 2),8
same,liver function tests and central nervous system AEs,[4]; co‐administration of acumapimod and itraconazole,no clinically meaningful changes
same,dose recovered in the feces,[5],33.9%
same,P-gp substrate status,[6],substrate of P‐glycoprotein (P‐gp)
same,share of CYP‐mediated metabolism assigned to CYP3A4,[7],97.8%
